# “And” between values parts separate entries of the source, which are not always exact repeats. Equal values may be shown once.
# Target: Methionine--tRNA ligase, mitochondrial (Homo sapiens) (UniProt Q96GW9)
# Test: inhibitors of human mitochondrial MetRS, late-stage follow-up, selectivity assay for T. brucei MetRS inhibitor project, biochemical, radioactivity, round 1 (AID 743061);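 further: 0% = DMSO with full reaction and 100% = DMSO wells lacking tRNA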
# Conditions: recombinant human mtMetRS, [3H]Met tRNA charging, at 1 µM, stronger effect = higher value
# Procedure, shortened: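 System: human mitochondrial MetRS enzyme / Buffer or medium: pH 8.0 reaction buffer containing 2.5 mM ATP / Probe or stimulus: 240 nM [3H]methionine with bulk E. coli tRNA acceptor / Doses: 10 and 1 µM / Times: 15 min compound–enzyme preincubation, then 1 h reaction at room temperature / Detection: scintillation counts of TCA-precipitated charged tRNA on filters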
row,Compound,inhibition
1,O=C(NCCc1nc2ccccc2[nH]1)c1ccc(Cl)c([N+](=O)[O-])c1,2.97%
2,CCN(CC)C(=O)C(=O)c1cn(CC(=O)N(CC)c2ccccc2)c2ccccc12,2.19%
3,O=C(NNC(=O)c1cc(-c2ccc(Cl)c(Cl)c2)nc2ccccc12)Nc1ccccc1,-17.1%
4,Cc1ccc(C(=O)NCCc2nc3ccccc3[nH]2)cc1[N+](=O)[O-],0.93%
5,O=C(Cn1cc(C(=O)C2CC2)c2ccccc21)Nc1cccc(C(F)(F)F)c1,0.73%
6,CC(C)OCCCN1CC(=O)N2C(c3cccc([N+](=O)[O-])c3)c3[nH]c4ccccc4c3C[C@H]2C1=O (stereo partly specified),-24.2%
7,Cc1ccc(C(=O)NCCc2nc3ccccc3[nH]2)cc1C,1.34%
8,O=C1CC(SCc2nc3ccccc3[nH]2)C(=O)N1c1cccc(Cl)c1 (stereo unspecified),-4.5%
9,Cc1cc2cc(C(=O)N3CCCC(c4nc5ccccc5[nH]4)C3)ccc2o1 (stereo unspecified),-13.2%
10,O=C1CC(N(CCc2ccccc2)C(=S)Nc2ccccc2)C(=O)N1c1ccc(Br)cc1 (stereo unspecified),-25.5%
11,Cc1ccc(CNC(=O)CSc2nnc3c(n2)[nH]c2ccc(C)cc23)cc1,1.77%
12,CCN(CC)C(=O)C(=O)c1cn(CC(=O)N2CCCc3ccccc32)c2ccccc12,-14.3%
13,Oc1c(Cl)cc(Cl)cc1CNc1nc2ccccc2[nH]1,-0.2%
14,O=C(Nc1ccc(F)c(Cl)c1)C1CC(=O)n2c(nc3ccccc32)N1 (stereo unspecified),-11.1% and -0.44%
15,COc1cccc(NC(=O)CSc2nnc3c(n2)[nH]c2ccc(C)cc23)c1,49.7%
16,O=C(NCc1nc2ccccc2[nH]1)C1=C[C@H](c2ccc(Br)cc2)C[C@H](OCCCCO)O1,-6.37%
